# NR2E3 ag-1 – NR2E3 agonists in two-hybrid cells, primary screen, cell-based, luminescence, CHO-S, Gal4-NCOR/VP16-NR2E3 | inhibition of corepressor binding, % at 3.98 µM | 360,000 tested, 0.35% active | Photoreceptor-specific nuclear receptor (Homo sapiens), Q9Y5X4 | AID 602229, 2012 | luciferase;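 active means inhibition above the mean of all tested compounds plus 3 SD, cut at about 70% in these data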;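 further: 0% = DMSO with NR2E3 transfected cells and 100% = cells lacking NR2E3 construct; higher means lower luciferase signal from less NR2E3 corepressor binding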
# MC4R antag cAMP – MC4R antagonists of cAMP signaling, primary screen, cell-based, TR-FRET, antagonist arm of biased-ligand search; Melanocortin receptor 4 (Homo sapiens), P32245; MC4R-expressing cells, MTII-stimulated cAMP, LANCE TR-FRET; inhibition, % at 6.5 µM; 360,000 tested, 0.48% active; AID 540295, 2011;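 active means inhibition above its plate's cutoff, the mean of tested wells on that plate plus 3 SD, cut at about 29% in these data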;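 further: 0% = Melanotan II alone and 100% = Melanotan II plus saturating MCL0020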
# Target sequence (P32245 whole entry, looked up): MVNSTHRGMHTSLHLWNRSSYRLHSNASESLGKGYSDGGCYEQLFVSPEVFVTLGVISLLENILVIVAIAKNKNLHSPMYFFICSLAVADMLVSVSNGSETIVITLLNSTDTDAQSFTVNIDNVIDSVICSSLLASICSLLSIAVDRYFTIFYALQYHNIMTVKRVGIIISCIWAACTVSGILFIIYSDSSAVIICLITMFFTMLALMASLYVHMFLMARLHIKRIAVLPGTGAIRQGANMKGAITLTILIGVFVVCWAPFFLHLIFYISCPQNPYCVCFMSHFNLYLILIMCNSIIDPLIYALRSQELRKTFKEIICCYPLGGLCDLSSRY
#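 material = U2OS cells stably expressing human melanocortin 4 receptor (MC4R) | also added = Melanotan II challenge | dosing = single nominal compound dose of 6.5 µM | detection = TR-FRET with Eu-cAMP and labeled anti-cAMP, 671 nm | replication = singlicate | timing = compound 30 min, challenge 1 h, detection 1 h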
# MC4R barr agon – MC4R agonists recruiting beta-arrestin, primary screen, cell-based, luminescence, agonist arm of biased-ligand search; U2OS MC4R beta-arrestin complementation; percent of melanotan II response, DMSO zero; activation, % at 8.9 µM; 360,000 tested, 0.98% active;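 active means activation above a per-plate cutoff, the mean activation of sample wells on that plate plus 3 SD, cut at about 8% in these data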
# PG9 binder – binders of HIV-1 gp120 antibody PG9, primary screen, biochemical, TR-FRET; TR-FRET gp120-PG9 antibody binding; inhibition, % at 6.7 µM; 360,000 tested, 0.43% active; AID 624416, 2012; in the data active means inhibition above about 8.5%
# Rev-erbA mod – modulators of Rev-erb alpha DNA binding, primary screen, biochemical, FITC-DNA, fluorescence polarization, uHTS. Nuclear receptor subfamily 1 group D member 1 (Homo sapiens), P20393. Rev-erbα–FITC-DNA binding, 90 min. activity, % at 10 µM. 370,000 tested, 0.79% active;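 active means activity above about 14%, limit read from the data; passing the limit was not always enough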;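 further: 0% = DMSO wells with 35 nM protein and 100% = DMSO wells with 750 nM protein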
# NR2E3 ag-2 – inhibitors of NR2E3-RetCOR corepressor binding, primary screen, NR2E3 agonist project, biochemical, TR-FRET, GST-NR2E3, biotin-RetCOR; 320,000 tested, 0.12% active; Photoreceptor-specific nuclear receptor (Homo sapiens), Q9Y5X4; 1536-well; AID 2300, 2010; inhibition of corepressor binding, % at 4.78 µM;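 active means percent inhibition above the cutoff of mean plus 3 SD of all tested compounds, set per screening campaign, cut at about 20% in these data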;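 further: 0% = DMSO wells and 100% = biotin wells as full block of FRET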
#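 Material – GST-tagged NR2E3 plus biotinylated RetCOR corepressor · Quantity – NR2E3 fusion 1.35 nM · Times – 5 h incubation at 4 °C · Medium – pH 7.5 Tris-based buffer · Technique – TR-FRET, Eu(K)-anti-GST donor, streptavidin-D2 acceptor, ex 340, em 617/671 nm · Benchmarks – high control biotin, low control 0.6% DMSO · Format – 1536-well plates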
# NR2E3 ag conf – NR2E3 agonist confirmation in cells, cell-based, luminescence, CHO-S two-hybrid. shares compounds with NR2E3 ag-1. 2,300 tested, 51% active. inhibition, % at 3.98 µM. CHO-S mammalian two-hybrid NR2E3-NCOR, luciferase luminescence;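 active means average inhibition above a cutoff equal to the mean inhibition of all tested compounds plus one SD, cut at about 70% in these data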;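 further: 0% = DMSO in NR2E3 cells and 100% = DMSO in cells lacking NR2E3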
# VP16 counter – GAL4-VP16 reporter modulators, confirmation, counter-screen for NR2E3 agonist project, cell-based, luminescence, CHO-S, high throughput | AID 624379, 2012 | shares compounds with NR2E3 ag-1 | inhibition, % at 3.98 µM | CHO-S GAL4-VP16 luciferase reporter | 2,300 tested, 29% active;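 active means mean inhibition above a cutoff equal to the average over all tested compounds plus one standard deviation, cut at about 70% in these data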;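 further: luciferase from a UAS reporter driven by GAL4-VP16 transactivation; 0% = DMSO with VP16-transfected cells and 100% = DMSO with cells lacking VP16; higher means less reporter light so more repression of VP16 activity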
# PG9 binder conf – binders of anti-gp120 antibody PG9, confirmation, biochemical, TR-FRET | shares compounds with PG9 binder | TR-FRET PG9 antibody binding | inhibition, % at 6.7 µM | 1,500 tested, 90% active; in the data active means inhibition above about 9%
# PGV04 counter – binders of control antibody PGV04, counter-screen for PG9 antibody binder project, biochemical, TR-FRET, distinct HIV envelope site; shares compounds with PG9 binder; TR-FRET PGV04 antibody-gp120 binding; inhibition, % at 6.7 µM; 1,500 tested, 95% active; in the data active means inhibition above about 9.5%
# NR1D1 mod conf – modulators of Rev-erb alpha DNA binding, confirmation, biochemical, FITC-DNA, fluorescence polarization, single point; 3,000 tested, 61% active; shares compounds with Rev-erbA mod; activation, % at 25 µM; 90 min; AID 1259319, 2017;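 active means activation at or above a set limit, or at least 3 SD above the negative control mean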;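 further: 0% = 35 nM protein with DMSO and 100% = 750 nM protein high control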
# RORg DNA counter – modulation of RORgamma DNA binding, dose response, counter-screen for Rev-erb alpha modulator project, biochemical, fluorescence polarization, FITC-DNA. purified RORgamma protein-FITC-DNA binding. 910 tested, 8% active. IC50, µM. shares compounds with Rev-erbA mod;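 active means Compounds whose fitted half-maximal concentration for disrupting protein-DNA binding is below 10 micromolar; the record names Rev-erb in its text, so the target is in doubt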
# The depositor's hits bear a star; i = inactive; / = no result shown. This is a sample that favours compounds with a hit; in the whole collection about 2.7% have one here.
SMILES,NR2E3 ag-1,MC4R antag cAMP,MC4R barr agon,PG9 binder,Rev-erbA mod,NR2E3 ag-2,NR2E3 ag conf,VP16 counter,PG9 binder conf,PGV04 counter,NR1D1 mod conf,others
COc1cccc(C2/C(=C(\O)c3ccc4c(c3)OCCO4)C(=O)C(=O)N2Cc2cccnc2)c1 (centres undefined),-25,16,2,23*,-3,12,/,/,30*,35*,/,
CSc1ccc(S(=O)(=O)Nc2ccc(N3CCOCC3)c(Cl)c2)cc1,69,12,7,-1,0,-2,45,63,/,/,/,
Oc1ccccc1N=Nc1nc(-c2ccccc2)c(-c2ccccc2)[nH]1,81*,1,-5,-20,25*,4,68,43,/,/,33*,RORg DNA counter=>40
N#CCc1ccc(NC(=O)/C=C/c2ccc([N+](=O)[O-])o2)cc1,50,-11,-1,/,/,/,61,31,/,/,/,
Cc1ccc(S(=O)(=O)N2CCCCC2)cc1NC(=O)Cn1ncc(Cl)c(Cl)c1=O,10,2,0,-4,-3,/,/,/,/,/,/,
COc1ccc(-c2nsc3c(N4CCCCC4)ncnc23)cc1,57,1,1,3,20*,-6,17,-13,/,/,1,
O=C(c1cc2cc(Br)ccc2[nH]1)N1CCc2ccccc21,-30,12,1,15*,49*,/,/,/,22*,46*,54*,RORg DNA counter=>40
COc1ccccc1C(=O)Nc1nc(-c2ccc(S(=O)(=O)N3CCOCC3)cc2)cs1,92*,9,-1,1,43*,-2,89*,63,/,/,29*,
COc1cccc(C2C(C(=O)c3cccs3)=C(O)C(=O)N2CCN2CCOCC2)c1 (centres undefined),-14,9,-1,0,-5,4,/,/,/,/,/,
O=C(OCCN1C(=O)c2cccc3c(N4CCOCC4)ccc(c23)C1=O)c1ccccc1Cl,52,-1,-2,0,40*,4,93*,92*,/,/,56*,RORg DNA counter=>40
CCN(CC(=O)NCc1ccc(Cl)cc1)C(=O)c1ccc2cc(OC)ccc2c1,51,14,1,1,105*,8,28,61,/,/,102*,RORg DNA counter=>40
COc1ccc(Cl)cc1Cn1c(C)c(C(=O)NCc2ccc(F)cc2)sc1=O,49,9,1,0,-2,/,45,1,/,/,/,
COc1ccccc1-c1nnc(Nc2nc3c(OC)cccc3s2)o1,74*,-14,0,11*,47*,18,22,-35,23*,26*,78*,
CSc1ccc(CN(C)C(=O)c2ccc(S(=O)(=O)Nc3ccccc3)cc2)cc1,51,-1,-1,-3,8,-3,-5,13,/,/,/,
CCCCNC(=O)COC(=O)c1c2c(nc3ccccc13)/C(=C\c1cccs1)CC2,-21,26,3,5,-1,/,/,/,/,/,/,
COc1cc(CC(=O)OCC(=O)NC2CC2)cc(OC)c1OC,-22,-4,-2,-3,-1,2,/,/,/,/,/,
NNC(=O)c1cnn(Cc2ccccc2)c1N,57,16,0,0,-5,3,-16,1,/,/,/,
Cn1cc(C2NC(=O)c3ccccc3N2)c2ccccc21 (centres undefined),-70,-6,-1,20*,25*,/,/,/,9.9*,22*,18*,
COC(=O)Cc1c(C)c2ccc(OC3CCCCC3=O)cc2oc1=O (centres undefined),-38,26,0,0,0,/,/,/,/,/,/,
COc1ccccc1C(=O)Nc1nc2ccccc2s1,66,5,-1,0,34*,1,65,52,/,/,41*,RORg DNA counter=>40
O=c1[nH]c(SCCOc2ccccc2)nc2ccccc12,-65,0,-1,40*,46*,2,/,/,33*,52*,25*,
CSCCC(NC(=O)c1ccc(Cl)cc1)C(=O)OCC(=O)Nc1ccc(C#N)cc1 (centres undefined),4,6,0,0,0,1,/,/,/,/,/,
CC(=O)c1ccc(-c2ccc(C(=O)NCC(c3ccc(F)cc3)N3CCOCC3)o2)cc1 (centres undefined),-5,13,0,-2,-6,2,/,/,/,/,/,
COc1ccc2nc(SC)c(C#N)cc2c1,-2,-6,6,13*,42*,0,/,/,26*,58*,47*,RORg DNA counter=>40
CCN1/C(=C/C=C/c2oc3ccc(-c4ccccc4)cc3[n+]2CC)Oc2ccc(-c3ccccc3)cc21,80*,11,8,0,139*,-1,100*,93*,/,/,135*,RORg DNA counter=i
Cc1ccc(-c2c(C#N)c(N)n(-c3ccccc3)c(=O)c2C#N)cc1,-18,4,1,-1,0,1,/,/,/,/,/,
CCCC(=O)N1CCN(c2ccc(NC(=O)c3ccc([N+](=O)[O-])o3)cc2)CC1,51,-21,-2,-4,3,/,14,12,/,/,/,
CCOC(=O)Nc1ccc2c(COC(=O)CNS(=O)(=O)c3cccc(Br)c3)cc(=O)oc2c1,-10,26,-3,39*,76*,10,/,/,32*,37*,43*,

# Screens (PubChem BioAssay)
